Data: ChEMBL document CHEMBL1765017, “Homoisoflavonoids: natural scaffolds with potent and selective monoamine oxidase-B inhibition properties” (J Med Chem, 2011)

How the values were obtained:
[1] = target: T1, Amine oxidase [flavin-containing] B (Homo sapiens, UniProt P27338); experiment: biochemical; assay type: cell-based, BTI-TN-5B1-4
T1 sequence (P27338 whole entry): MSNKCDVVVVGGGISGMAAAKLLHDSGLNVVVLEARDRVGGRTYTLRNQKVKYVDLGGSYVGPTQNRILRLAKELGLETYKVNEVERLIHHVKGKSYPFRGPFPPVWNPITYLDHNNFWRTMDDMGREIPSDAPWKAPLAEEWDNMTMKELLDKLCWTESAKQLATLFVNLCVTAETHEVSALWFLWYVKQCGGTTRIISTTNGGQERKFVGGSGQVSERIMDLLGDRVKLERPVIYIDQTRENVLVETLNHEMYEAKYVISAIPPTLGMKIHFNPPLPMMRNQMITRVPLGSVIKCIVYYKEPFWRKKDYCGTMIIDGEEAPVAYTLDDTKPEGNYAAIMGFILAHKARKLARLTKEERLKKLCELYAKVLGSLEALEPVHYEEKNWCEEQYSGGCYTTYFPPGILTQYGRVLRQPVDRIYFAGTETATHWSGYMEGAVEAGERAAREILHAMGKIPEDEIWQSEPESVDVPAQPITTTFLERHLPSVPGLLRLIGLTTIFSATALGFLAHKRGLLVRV

[2] = target: T2, Amine oxidase [flavin-containing] A (Homo sapiens, UniProt P21397); experiment: Inhibition of human recombinant MAO-A expressed in baculovirus infected BTI-TN-5B1-4 insect sells assessed as hydrogen peroxide production at 100 uM by fluorimetric method; conditions: for inhibition (INH): human, bti-tn-5b1-4, 100 µM; for inhibition at 100 µM: BTI-TN-5B1-4, human
T2 sequence (P21397 whole entry): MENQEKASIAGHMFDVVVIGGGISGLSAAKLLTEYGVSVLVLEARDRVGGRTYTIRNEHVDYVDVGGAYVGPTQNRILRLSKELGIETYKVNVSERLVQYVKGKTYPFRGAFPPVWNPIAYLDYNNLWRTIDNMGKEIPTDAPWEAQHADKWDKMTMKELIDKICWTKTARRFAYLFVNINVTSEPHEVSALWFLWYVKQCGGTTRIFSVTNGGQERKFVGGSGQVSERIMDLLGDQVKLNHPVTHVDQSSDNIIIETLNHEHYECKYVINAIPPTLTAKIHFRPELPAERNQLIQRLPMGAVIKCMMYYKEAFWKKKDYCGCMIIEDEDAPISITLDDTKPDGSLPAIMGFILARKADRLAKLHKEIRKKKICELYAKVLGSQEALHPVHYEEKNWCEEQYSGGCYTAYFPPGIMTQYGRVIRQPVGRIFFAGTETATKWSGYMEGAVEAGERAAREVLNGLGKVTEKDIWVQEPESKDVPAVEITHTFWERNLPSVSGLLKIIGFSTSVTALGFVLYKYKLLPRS
Summary of the method: (§1)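 Microsomal human MAO-A or MAO-B from BTI-TN-5B1-4 insect cells infected with recombinant baculovirus carrying the isoform cDNA. p-Tyramine was the substrate for both isoforms. H2O2 production was detected fluorimetrically with the Amplex Red reagent. Compounds were checked for direct reaction with Amplex Red. Highest concentrations tested were 100 μM, or 1 mM for some compounds.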

[3] = target: T1, Amine oxidase [flavin-containing] B; experiment: Inhibition of human recombinant MAO-B expressed in baculovirus infected BTI-TN-5B1-4 insect sells assessed as hydrogen peroxide production at 100 uM by fluorimetric method; conditions: for inhibition (INH): human, bti-tn-5b1-4, 100 µM; for inhibition at 100 µM: BTI-TN-5B1-4, human
Summary of the method: as §1

[4] = target: T2, Amine oxidase [flavin-containing] A; experiment: Inhibition of human recombinant MAO-A expressed in baculovirus infected BTI-TN-5B1-4 insect sells assessed as hydrogen peroxide production at 500 uM by fluorimetric method; conditions: BTI-TN-5B1-4, human
Summary of the method: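 Microsomal hMAO-A from insect cells (BTI-TN-5B1-4) infected with recombinant baculovirus carrying the hMAO-A cDNA. Fluorimetric Amplex Red assay measures H2O2 formed from p-tyramine, the substrate. Percent inhibition is expressed against control activity, given as pmol p-tyramine oxidised per min. Mean ± SEM of five experiments.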

[5] = target: T2, Amine oxidase [flavin-containing] A; experiment: Inhibition of human recombinant MAO-A expressed in baculovirus infected BTI-TN-5B1-4 insect sells assessed as hydrogen peroxide production at 500 uM measured after repeated washing by fluorimetric method; conditions: BTI-TN-5B1-4, human
Summary of the method: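 Microsomal hMAO-A from insect cells infected with recombinant baculovirus. After exposure to inhibitor, the enzyme was washed repeatedly by centrifugation-ultrafiltration. Remaining activity was then read by Amplex Red fluorescence as H2O2 formed from p-tyramine. Percent inhibition is compared with before washing by ANOVA/Dunnett's. Mean ± SEM, n = 5.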

[6] = target: T1, Amine oxidase [flavin-containing] B; experiment: Inhibition of human recombinant MAO-B expressed in baculovirus infected BTI-TN-5B1-4 insect sells assessed as hydrogen peroxide production at 1 mM by fluorimetric method; conditions: bti-tn-5b1-4, 1000 µM
Summary of the method: as §1

[7] = target: T2, Amine oxidase [flavin-containing] A; experiment: Inhibition of human recombinant MAO-A expressed in baculovirus infected BTI-TN-5B1-4 insect sells assessed as hydrogen peroxide production by fluorimetric method
[8] = organism: Homo sapiens; experiment: Selectivity index, ratio of IC50 for human MAO-A to IC50 for human MAO-B
Summary of the method: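 SI = IC50(hMAO-A)/IC50(hMAO-B). IC50s come from the Amplex Red fluorimetric assay of H2O2 from p-tyramine using baculovirus-expressed human isoforms, mean ± SEM of five experiments.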

[9] = target: T2, Amine oxidase [flavin-containing] A; experiment: Inhibition of human recombinant MAO-A expressed in baculovirus infected BTI-TN-5B1-4 insect sells assessed as hydrogen peroxide production at 50 uM measured after repeated washing by fluorimetric method; conditions: BTI-TN-5B1-4, human
[10] = target: T1, Amine oxidase [flavin-containing] B; experiment: Inhibition of human recombinant MAO-B expressed in baculovirus infected BTI-TN-5B1-4 insect sells assessed as hydrogen peroxide production at 10 nM by fluorimetric method; conditions: BTI-TN-5B1-4, human
[11] = target: T1, Amine oxidase [flavin-containing] B; experiment: Inhibition of human recombinant MAO-B expressed in baculovirus infected BTI-TN-5B1-4 insect sells assessed as hydrogen peroxide production at 10 nM measured after repeated washing by fluorimetric method; conditions: BTI-TN-5B1-4, human
[12] = target: T2, Amine oxidase [flavin-containing] A; experiment: Inhibition of human recombinant MAO-A expressed in baculovirus infected BTI-TN-5B1-4 insect sells assessed as hydrogen peroxide production at 50 uM by fluorimetric method; conditions: BTI-TN-5B1-4, human

Row | SMILES | IC50 [1] [µM] | inhibition (INH) [2] | also measured
1 | COc1cc(/C=C2\COc3ccccc3C2=O)cc(OC)c1OC | 20.7 | Not Active | –
2 | O=C(O)c1cc(/C=C2\COc3ccccc3C2=O)ccc1O | – | Not Active | inhibition (INH) [3]: Not Active
3 | COc1ccc(/C=C2\COc3cc(OC)cc(OC)c3C2=O)cc1 | 1.57 | Not Active | –
4 | O=C1c2c(Cl)cc(Cl)cc2OCC1Cc1ccc(Cl)cc1 (stereo unspecified) | 4.59 | Not Active | –
5 | COc1ccc(/C=C2\COc3ccccc3C2=O)c(OC)c1OC | 1.31 | Not Active | –
6 | O=C1c2ccccc2OCC1Cc1ccc(O)cc1 (stereo unspecified) | – | Not Active | inhibition at 100 µM [3]: 40%
7 | COc1ccc(/C=C2\COc3ccccc3C2=O)c(O)c1 | 1.33 | – | inhibition at 100 µM [2]: 40%
8 | O=C1c2ccccc2OCC1Cc1ccc(Cl)cc1 (stereo unspecified) | 7.37 | Not Active | –
9 | O=C1c2ccccc2OCC1Cc1ccccc1 (stereo unspecified) | 58.5 | Not Active | –
10 | O=C1/C(=C/c2ccc(Cl)cc2)COc2ccccc21 | 0.154 | Not Active | –
11 | O=C(NCCN1CCOCC1)c1ccc(Cl)cc1 [MOCLOBEMIDE] | – | – | inhibition at 500 µM [4]: 86%; inhibition at 500 µM [5]: 11.4%; inhibition (INH) [6]: Not Active
12 | O=c1c(Cc2ccc(Cl)cc2)coc2ccc(Cl)cc12 | – | Not Active | inhibition at 100 µM [3]: 40%
13 | COc1cccc(/C=C2\COc3ccccc3C2=O)c1OC | 1.92 | Not Active | –
14 | Nc1ccc(/C=C2\COc3ccccc3C2=O)cc1 | 0.879 | Not Active | –
15 | CC(=O)Nc1ccc(/C=C2\COc3ccccc3C2=O)cc1 | 1.06 | – | IC50 [7]: 2.1 µM; Ratio IC50 [8]: 2
16 | COc1ccc(/C=C2\COc3ccccc3C2=O)cc1 | 0.0589 | Not Active | –
17 | O=c1c(Cc2ccc(O)cc2)coc2ccccc12 | – | Not Active | inhibition at 100 µM [3]: 40%
18 | COc1ccc(/C=C2\COc3ccccc3C2=O)cc1O | 0.477 | Not Active | –

Row | SMILES | IC50 [1] [µM] | inhibition (INH) [2] | also measured
19 | Nc1cc(/C=C2\COc3ccccc3C2=O)ccc1O | 0.484 | – | IC50 [7]: 1.44 µM; Ratio IC50 [8]: 3
20 | COc1cc(/C=C2\COc3ccccc3C2=O)ccc1O | 0.104 | – | inhibition at 100 µM [2]: 40%
21 | O=C1/C(=C/c2ccc(O)cc2)COc2ccccc21 | 0.0554 | Not Active | –
22 | O=C1c2cc(Cl)ccc2OCC1Cc1ccc(Cl)cc1 (stereo unspecified) | 3.07 | Not Active | –
23 | O=c1c(Cc2ccccc2)coc2ccccc12 | – | Not Active | inhibition (INH) [3]: Not Active
24 | COc1ccc(/C=C2\COc3ccccc3C2=O)c(OC)c1 | 0.248 | Not Active | –
25 | O=C1/C(=C/c2ccc(O)cc2)COc2cc(O)cc(O)c21 | 0.00861 | – | inhibition at 50 µM [9]: 61.8%; inhibition at 0.01 µM [10]: 48.7%; inhibition at 0.01 µM [11]: 36.2%; IC50 [7]: 11.5 µM; Ratio IC50 [8]: 1330; inhibition at 50 µM [12]: 68.3%
26 | O=c1c(Cc2ccc(Cl)cc2)coc2ccccc12 | – | Not Active | inhibition (INH) [3]: Not Active
27 | O=C1/C(=C/c2ccc(O)c([N+](=O)[O-])c2)COc2ccccc21 | 0.491 | Not Active | –
28 | O=C1/C(=C/c2ccccc2)COc2ccc(Cl)cc21 | 0.331 | Not Active | –
29 | O=C1/C(=C/c2ccc(O)c(O)c2)COc2ccccc21 | 0.141 | – | IC50 [7]: 4.74 µM; Ratio IC50 [8]: 34
30 | COc1ccc(Cc2coc3cc(OC)cc(OC)c3c2=O)cc1 | – | Not Active | inhibition at 100 µM [3]: 40%
31 | O=c1c(Cc2ccc(Cl)cc2)coc2cc(Cl)cc(Cl)c12 | 0.439 | – | inhibition at 100 µM [2]: 40%
32 | O=C1/C(=C/c2ccccc2)COc2ccccc21 | 0.48 | Not Active | –
33 | CN(C)c1ccc(/C=C2\COc3ccccc3C2=O)cc1 | 0.00851 | Not Active | –
34 | COc1ccc(Cc2coc3ccccc3c2=O)cc1 | 21.6 | Not Active | –
35 | O=C1/C(=C/c2ccc(Cl)cc2)COc2ccc(Cl)cc21 | 0.0318 | Not Active | –
36 | O=C1/C(=C/c2ccc(Cl)cc2)COc2cc(Cl)cc(Cl)c21 | 0.013 | Not Active | –
